# According to ChEMBL document CHEMBL1914282 (J Med Chem, 2011):
# The source made the active and inactive calls. No cut-off for these calls is given here.
# Tests used:
# [1] = biological target: T1, G-protein coupled receptor 35 (Homo sapiens, UniProt Q9HC97); assay: Agonist activity at GPR35 in human U20S cells expressing beta-lactamase and GPR35-GA14-VP16 transcription factor fusion protein assessed as transcriptional activation after 5 hrs by tango beta-arrestin translocation reporter assay; type: functional, cell-based, U2OS
# How it was run: (§1)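 Tango GPR35-bla U2OS cells, which express GPR35–TEV site–Gal4-VP16 and β-arrestin/TEV protease, seeded at 10000 cells/well and cultured overnight. Ligand stimulation for 5 h at 37 °C/5% CO2, then 2 h with LiveBLAzer FRET B/G substrate.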
# [2] = biological target: T1, G-protein coupled receptor 35; assay: Agonist activity at GPR35 in human HT-29 cells after 1 hr by dynamic mass redistribution assay; type: functional, cell-based
# How it was run: (§2)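 HT-29 monolayer grown overnight on resonant waveguide grating biosensor plates. Cells washed twice, held in HBSS (20 mM Hepes, pH 7.1) for 1 h at 26 °C, then a 2 min baseline taken before compound addition. Response recorded as resonant wavelength shift (pm) over 1 h. Compounds diluted from 10 mM DMSO stocks.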
# [3] = biological target: T1, G-protein coupled receptor 35; assay: Agonist activity at GPR35 in human U20S cells expressing beta-lactamase and GPR35-GA14-VP16 transcription factor fusion protein assessed as transcriptional activation after 5 hrs by tango beta-arrestin translocation reporter assay relative to zaprinast; type: functional, cell-based; details: U2OS
# How it was run: as §1, with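 “substrate. Coumarin:fluorescein ratio read as reporter response, doses up to 128 μM, n = 4.” for “substrate.”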
# HT-29 = assay: Induction of dynamic mass redistribution in human HT-29 cells transfected with receptor-targeting iRNA-based shRNA for GPR35 knock out at 10 uM; type: functional, cell-based
# How it was run: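 HT-29 seeded on biosensor plates at 5000 cells/well, 24 h at 37 °C. Transiently transfected with GFP-tagged shRNA plasmids against human GPR35, or control plasmid, at 0.05 μg DNA per well. Medium changed on day 3. About 48 h post-transfection, DMR agonist assay run with compounds at 10 μM, four replicates.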
# [4] = biological target: T1, G-protein coupled receptor 35; assay: Agonist activity at GPR35 in human HT-29 cells after 1 hr by dynamic mass redistribution assay in presence of GPR35 antagonist SPB05142; type: functional, cell-based
# [5] = biological target: T1, G-protein coupled receptor 35; assay: Agonist activity at GPR35 in human HT-29 cells after 1 hr by dynamic mass redistribution assay in presence of 64 uM GPR35 antagonist SPB05142; type: functional, cell-based
# [6] = biological target: T1, G-protein coupled receptor 35; assay: Agonist activity at GPR35 in human HT-29 cells assessed as desensitization of 1 uM zaprinast-induced DMR after 1 hr by dynamic mass redistribution assay; type: functional, cell-based
# [7] = biological target: T1, G-protein coupled receptor 35; assay: Agonist activity at GPR35 in human HT-29 cells after 1 hr by dynamic mass redistribution assay relative to zaprinast; type: functional, cell-based; set-up: concentration or dose not given beside the values
# How it was run: as §2, with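 “h. […]” for “h.”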
# [8] = biological target: T1, G-protein coupled receptor 35; assay: Agonist activity at GPR35 in human HT-29 cells assessed as receptor internalization at 1 uM after 1 hr by fluorescence imaging; type: functional, cell-based
# How it was run: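 HT-29 seeded in chamber slides at 10000 cells/well and grown 24 h at 37 °C. Cells exposed to compound or DMSO for 1 h at 37 °C, fixed in 4% formaldehyde, then blocked and permeabilized. Stained with anti-GPR35 (intracellular domain, 1:500, 24 h), then a fluorescent secondary antibody (1:500, 1 h, room temperature). GPR35 location assessed by confocal imaging.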
# [9] = biological target: T1, G-protein coupled receptor 35; assay: Agonist activity at GPR35 in human U20S cells expressing beta-lactamase and GPR35-GA14-VP16 transcription factor fusion protein assessed as transcriptional activation up to 128 uM after 5 hrs by tango beta-arrestin translocation reporter assay; type: functional, cell-based; details: U2OS
# How it was run: as §1, with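 “substrate. Coumarin:fluorescein ratio read as reporter response, doses up to 128 μM, n = 4.” for “substrate.”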
# T1 sequence (Q9HC97 whole entry, the tested form may be a part): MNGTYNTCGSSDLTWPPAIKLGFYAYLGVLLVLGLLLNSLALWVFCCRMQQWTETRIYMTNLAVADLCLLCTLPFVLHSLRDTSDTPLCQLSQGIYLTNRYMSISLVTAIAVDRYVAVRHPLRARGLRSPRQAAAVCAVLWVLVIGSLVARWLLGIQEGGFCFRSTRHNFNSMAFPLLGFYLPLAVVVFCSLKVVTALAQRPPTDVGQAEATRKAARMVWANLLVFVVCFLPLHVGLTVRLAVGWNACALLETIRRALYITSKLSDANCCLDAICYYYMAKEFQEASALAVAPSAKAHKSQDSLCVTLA
Structure (SMILES),EC50 [2] [µM],EC50 ([1]; u2os),Activity [8],Activity [9],EC50 ([1]; read-out: EC50) [µM],Activity [3],Activity (HT-29),Activity [4],Activity [5],IC50 [6] [µM],Activity [7] [%]
CC1=C(C#N)C(=C(C#N)C#N)OC1(C)C,17.1,,,,> 50,Active,inactive,inactive,inactive,12.1,87
Cc1csc2c1sc1cc(C(=O)O)sc12,6,,,,> 50,19%,inactive,Active,Active,6.07,118
CC1=C(C#N)C(=C(C#N)C#N)OC1(c1ccccc1)C(F)(F)F (configuration not stated),3.5,,,,> 50,14%,,inactive,inactive,1.94,99
CC1=C(C#N)C(=C(C#N)C#N)OC12CCCCC2,45.9,,,,> 50,Active,,Active,Active,16.4,106
CCCCCCCCCCCc1c(C(=O)O)sc2c(Br)csc12,1.89,,,,22.7,55%,,inactive,inactive,0.57,87
CCCCCCCCCCCCCc1c(C(=O)O)sc2c(Br)csc12,2.31,Not Active,,inactive,,inactive,,inactive,inactive,1.87,77
CCCOc1ccccc1-c1nc2[nH]nnc2c(=O)[nH]1,,,,,,,inactive,,,,
CCCCCCCCc1c(C(=O)O)sc2c(Br)csc12,1.46,,,,> 50,8%,,inactive,inactive,1.05,103
CCCCCCc1csc2cc(C(=O)O)sc12,9.4,,,,> 50,9%,,inactive,inactive,4.69,103
CCCCCCc1c(C(=O)O)sc2ccsc12,3.44,,,,> 50,20%,,Active,Active,1.49,99
CCCCCCCCCCCCCCCc1c(C(=O)O)sc2c(Br)csc12,4.56,Not Active,,,,,,,,5.92,

# Further lines, with some results ahead:
EC50 [2] [µM],EC50 ([1]; u2os),Activity [8],Activity [9],Structure (SMILES),EC50 ([1]; read-out: EC50) [µM],Activity [3],Activity (HT-29),Activity [4],Activity [5],IC50 [6] [µM],Activity [7] [%]
,Not Active,,,CCOC(=O)c1sc2c(Br)csc2c1C,,,,,,,
53.9,Not Active,,,CC1=C(C#N)C(=C(C#N)C#N)OC1(C)c1ccc(F)cc1F (configuration not stated),,,,,,48.9,
0.064,,Active,,Cc1c(C(=O)O)sc2c(Br)csc12,15,104%,inactive,inactive,inactive,0.11,105
11.1,,,inactive,CC1=C(C#N)C(=C(C#N)C#N)OC1(C)c1ccc(Cl)c(Cl)c1Cl (configuration not stated),,,,Active,Active,10.3,90
0.032,,,,CC1=C(C#N)C(=C(C#N)C#N)OC1(C)c1ccc(Cl)c(Cl)c1 (configuration not stated),10.2,29%,inactive,inactive,inactive,0.06,97
15.3,Not Active,,,CCCCc1ccc(C2(C)OC(=C(C#N)C#N)C(C#N)=C2C)cc1 (configuration not stated),,,,,,6.4,
3.35,Not Active,,,CC1=C(C#N)C(=C(C#N)C#N)OC1(C)c1c(F)c(F)c(F)c(F)c1F (configuration not stated),,,,,,4.48,
42.4,Not Active,,,O=C(O)c1cc2sccc2s1,,,,,,57,
6.6,,,inactive,CC1=C(C#N)C(=C(C#N)C#N)OC12c1ccccc1-c1ccccc12,,,,inactive,inactive,21.6,90
